For four molecules, MIC results are on record in ChEMBL document CHEMBL3585292, “Anti-dormant mycobacterial activity and target analysis of nybomycin produced by a marine-derived Streptomyces sp” (2015).

Test [1] concerns Mycobacterium tuberculosis. The experiment in a line: Antibacterial activity against Mycobacterium bovis BCG under hypoxic condition after 14 days by MTT assay. Type of test: functional. The settings on record: variant bovis BCG, 336 h. The method in brief: (§1)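 MTT microdilution. Mid-log bacilli in 7H9 with 10% OADC, 0.5% glycerol, 0.05% Tween 80, seeded at 1 × 10⁴ CFU/0.1 mL (M. smegmatis) or 1 × 10⁵ CFU/0.1 mL (BCG, M. tuberculosis), then serially diluted sample added. Aerobic incubation at 37 °C; hypoxic incubation at 37 °C under N2 with 0.2% O2. MTT (0.5 mg/mL, 50 µL) added for 12 h more, OD560 read to give MIC.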
On the technique in general: Formazan colour is commonly taken as a measure of viable cells.

In test [2] the test system is Mycobacterium tuberculosis. The experiment in a line: Antibacterial activity against Mycobacterium bovis BCG under aerobic condition after 7 days by MTT assay. Type of test: functional. The settings on record: variant bovis BCG, 168 h. In outline:
as §1

SMILES strings stand for the structures. Values after ≈ are worked out from the molar mass of the structure shown.

What is called MIC is the lowest concentration found to suppress growth. A high value points to a need for much substance. For the molecule `NNC(=O)c1ccncc1` [ISONIAZID], the results for the MIC in test [1] and in test [2] were over 100 µg/mL and 0.05 µg/mL (≈ 0.365 µM), respectively.
For `Cc1cc(=O)n2c3c(c4c(cc13)c(CO)cc(=O)n4C)OC2`, the MIC in test [1] and in test [2] was 1 µg/mL (≈ 3.35 µM) throughout.
Turning to `COC(=O)CCCc1cn(CCOCCOCCOCCOCCOCCOCCOCCOCCOCCOCCNC(=O)CCCC[C@@H]2SC[C@@H]3NC(=O)N[C@@H]32)nn1`, the MIC in test [1] and in test [2] was over 200 µg/mL throughout.
As to `Cc1cc(=O)n2c3c(c4c(cc13)c(COC(=O)CCCc1cn(CCOCCOCCOCCOCCOCCOCCOCCOCCOCCOCCNC(=O)CCCC[C@@H]3SC[C@@H]5NC(=O)N[C@@H]53)nn1)cc(=O)n4C)OC2`, the results for the MIC in test [1] and in test [2] were 6.25 µg/mL (≈ 5.46 µM) and 12.5 µg/mL (≈ 10.9 µM), respectively.
